Screens: PubChem BioAssay, Sanford-Burnham Center for Chemical Genomics
G6PDH counter: L. mesenteroides G6PDH inhibitors, counter-screen for G6PDH-coupled screening assays, biochemical, Leuconostoc mesenteroides enzyme; glucose-6-phosphate dehydrogenase [Leuconostoc mesenteroides]; Purified L. mesenteroides G6PDH, diaphorase/resazurin coupled fluorescence, 45 min; inhibition, % at 5 µM; 200,000 tested, 0.12% active; AID 1020, 2008; in the data active = inhibition above about 50%
HKDC1 inhibitor: HKDC1 hexokinase inhibitors, primary screen, biochemical, fluorescence, uHTS; recombinant HKDC1, G6PDH/diaphorase resazurin coupled fluorescence; inhibition, % at 20 µM; 340,000 tested, 0.16% active;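 active = inhibition above about 35% when tested at 20 µM, limit read from the data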;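 also: plate controls were DMSO wells with enzyme for no effect and DMSO wells lacking enzyme for full effect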
Target sequence (Q2TB90 whole entry, looked up): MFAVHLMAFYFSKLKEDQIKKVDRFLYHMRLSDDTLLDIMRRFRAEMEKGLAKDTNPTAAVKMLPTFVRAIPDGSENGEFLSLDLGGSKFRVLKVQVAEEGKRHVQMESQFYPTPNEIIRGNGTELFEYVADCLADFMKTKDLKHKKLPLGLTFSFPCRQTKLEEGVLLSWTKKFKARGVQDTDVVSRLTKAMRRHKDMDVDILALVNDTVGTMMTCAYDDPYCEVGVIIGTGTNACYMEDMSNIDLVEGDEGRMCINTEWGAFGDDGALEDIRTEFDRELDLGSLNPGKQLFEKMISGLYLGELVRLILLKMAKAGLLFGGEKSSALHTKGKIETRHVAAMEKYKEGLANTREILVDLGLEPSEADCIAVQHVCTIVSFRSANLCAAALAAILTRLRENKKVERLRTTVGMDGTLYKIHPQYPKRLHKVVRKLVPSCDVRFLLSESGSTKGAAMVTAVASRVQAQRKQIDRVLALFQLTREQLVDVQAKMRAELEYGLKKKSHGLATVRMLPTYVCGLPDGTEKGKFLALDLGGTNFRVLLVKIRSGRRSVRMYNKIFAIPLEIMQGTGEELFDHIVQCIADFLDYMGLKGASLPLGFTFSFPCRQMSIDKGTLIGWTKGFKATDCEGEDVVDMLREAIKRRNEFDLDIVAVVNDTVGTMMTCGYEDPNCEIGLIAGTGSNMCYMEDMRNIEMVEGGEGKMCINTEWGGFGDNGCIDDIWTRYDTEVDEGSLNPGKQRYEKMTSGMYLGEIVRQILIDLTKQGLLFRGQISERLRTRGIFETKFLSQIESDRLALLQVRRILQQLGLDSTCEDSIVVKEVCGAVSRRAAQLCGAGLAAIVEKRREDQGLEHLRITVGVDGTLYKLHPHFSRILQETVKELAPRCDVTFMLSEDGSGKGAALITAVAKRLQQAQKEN
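System: Recombinant HKDC1 hexokinase | Amount: HKDC1 at 5 µg/mL | Reagent: Glucose with 1 mM ATP | Doses: Single 20 µM dose | Incubation: Reaction time 90 min, room temperature, protected from light | Signal: Coupled resazurin fluorescence, excitation 525 nm, emission 613 nm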
Diaphorase inh: diaphorase inhibitors and chemical oxidizers, primary screen, counter-screen for diaphorase-coupled primary assays, biochemical, uHTS, resorufin fluorescence. diaphorase resazurin-to-resorufin fluorescence, NADH, 16 min; bacterial (C. kluyveri) enzyme, not human. inhibition, % at 20 µM. 190,000 tested, 0.69% active;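 active = primary screen inhibition at 20 µM above a set limit, cut at about 50% in these data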;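 also: plate controls were DMSO with full reaction for no effect and wells lacking NADH for full effect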
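Assay system: diaphorase enzyme from Clostridium kluyveri. Quantity: enzyme working solution with 0.14 U/mL diaphorase. Schedule: reaction incubation of 16 min at room temperature. Technique: resorufin fluorescence, excitation 544 nm, emission 590 nm. Controls: No-NADH positive control and DMSO neutral control.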
PfG6PD inh: PfG6PD enzyme inhibitors, primary screen, biochemical, fluorescence intensity, uHTS | PfGluPho enzyme, NADPH resazurin-diaphorase fluorescence | inhibition, % at 20 µM | 350,000 tested, 0.78% active | glucose-6-phosphate dehydrogenase-6-phosphogluconolactonase (Plasmodium falciparum 3D7) | AID 504690, 2011;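 active = inhibition reaching at least a set limit at 20 µM in the primary screen, cut at about 59% in these data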;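 also: 0% = DMSO wells with substrate and 100% = DMSO wells lacking glucose-6-phosphate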
* marks the source's active call; other numbers are inactive results; . = no result given. This is a sample that favours compounds with a hit; in the whole collection about 1.3% have one here.

SMILES	G6PDH counter	HKDC1 inhibitor	Diaphorase inh	PfG6PD inh
COc1ccc2nc(-n3c(O)c(C4=c5ccccc5=NC4=O)[nH]c3=S)sc2c1	-14.6	25.9	52.0*	-13.5
O=C(O)c1cccc(NC2=C(Cl)C(=O)c3ccccc3C2=O)c1	52.0*	-17.5	24.6	-16.2
Cc1ccnc(NC(=O)c2cc(S(=O)(=O)NCc3ccccc3)ccc2C)c1	.	-0.3	.	3.6
CCOC(=O)c1ccc2c(c1)C1C=CCC1C(C(=O)O)N2 (configuration not stated)	0.4	.	61.7*	.
CC1=CC(C)(C)NC(=S)N1c1cccc2ccccc12	0.9	8.6	8.1	20.8
CC(=O)c1c(N2CCCC2)nc(=S)n(-c2ccccc2)c1C	-4.9	-13.5	54.2*	-5.1
O=C(O)CN1C(=O)/C(=C2\C(=O)N(Cc3ccccc3Cl)c3ccccc32)SC1=S	.	51.3*	.	-9.3
O=C(NCCCOc1ccc([N+](=O)[O-])cc1Cl)OCc1ccccc1	.	4.8	.	10.7
COc1cc(NCCCCCCCN)c2ncccc2c1	53.0*	11.8	17.3	30.4
N#CC1=C(N)Oc2n[nH]c(-c3cccs3)c2C1c1ccsc1 (configuration not stated)	5.0	7.6	60.2*	-11.2
COc1cc(-c2cc(OC)c3c(C)oc(C)c3c(=O)c2)ccc1O	11.5	2.7	20.4	31.0
CN=c1scc(-c2ccc(F)cc2)n1/N=C/c1ccc(O)c(O)c1	17.8	-1.0	50.4*	9.3
Cn1c(=O)c2[nH]c(Cc3ccsc3)nc2n(C)c1=O	.	-1.8	.	2.1
CCC1CCCCN1S(=O)(=O)c1ccc(NC(=O)C2CC(=O)N(C(C)(C)C)C2)cc1 (configuration not stated)	.	-0.9	.	1.3
CCN1C[C@@H]2[C@@H]3C(=O)N(Cc4ccccc4)C(=O)[C@@H]3[C@](Cc3ccccc3)(C1=O)N2C(=O)c1ccc(Cl)cc1	.	-4.2	.	1.1
COc1ccc(CNc2nc3c(c(=O)[nH]c(=O)n3C)n2CCCc2ccccc2)cc1	-2.2	4.5	12.3	-15.2
NC(=O)C1=C[C@H](c2csc3ccccc23)C[C@H](OCCCCO)O1	18.3	6.3	56.0*	15.6
O=C(COc1ccc(Cl)cc1Cl)Nn1c(=S)[nH]c2ncccc2c1=O	-22.0	-22.1	50.4*	-23.0
CCN(CC)C(=O)C1=C(C)N(CCC2=CCCCC2)C(=O)C(CC(=O)NCCN2CCOCC2)C1 (configuration not stated)	.	.	.	3.3
Cc1ccc(Cn2c(=O)sc3ccccc3c2=O)cc1	-19.0	-4.6	15.7	-4.9
S=c1[nH]nc(-c2cccnc2)n1/N=C/C=C/c1ccccc1	5.4	-2.9	51.9*	19.4
CC1CCN(S(=O)(=O)c2nnc(NC(=O)c3cccc([N+](=O)[O-])c3)s2)CC1	.	5.9	.	113.0*
COc1c(C)cccc1C(=O)NC(=S)Nc1cccc2nsnc12	10.1	13.0	66.2*	20.4
Cn1cc([N+](=O)[O-])c(C(=O)Nc2ccc(-c3nc4ccccc4[nH]3)cc2)n1	3.3	-3.7	19.9	2.6
O=C(CS(=O)(=O)c1cn(Cc2cccc(F)c2)c2ccccc12)N1CCOCC1	17.2	3.3	0.3	-0.3
SMILES	G6PDH counter	HKDC1 inhibitor	Diaphorase inh	PfG6PD inh
Cc1cc(-c2n[nH]c(=S)n2/N=C/C=C/c2ccccc2)n[nH]1	6.1	-10.3	50.0*	25.1
CCc1cc(C(=O)NCC(C)(C)N2CCOCC2)sc1C	.	-3.1	.	3.3
CCn1c(SCC(=O)c2ccc3c(c2)Cc2ccccc2-3)nnc1-c1ccc(N)cc1	9.9	-5.7	-5.4	0.2
CCc1ccc2nc(NC(=O)c3ccc(N4C(=O)CCC4=O)cc3)sc2c1	.	-6.6	.	-0.4
CC(=O)OC(C)C1C2=C(C(=O)CC1(C)O)C(=O)c1c(ccc(-c3ccc4c(c3O)C(=O)C3=C(C4=O)C(C(C)OC(C)=O)C(C)(O)CC3=O)c1O)C2=O (configuration not stated)	.	27.3	.	61.2*
CCN(CC)C(=O)c1c(NC(=O)c2ccccc2)sc(C)c1C	0.9	0.2	12.6	-4.7
N#CCCn1cc(/C=C2\NC(=S)N(c3ccccc3)C2=O)c(-c2ccc(F)cc2)n1	16.2	-3.9	84.9*	-7.1
CC(=O)C(C(C)=O)c1c(Cl)c(O)c(O)c2c(C(=O)c3ccccc3)coc12	6.8	4.0	67.2*	46.1
O=C(Cn1cnc2ccccc21)OCC(=O)N1CCCCC1	.	-6.5	.	1.8
S=c1nc(-c2ccccc2)[nH]c2ccccc12	-0.6	-6.4	65.5*	13.4
